Converted amounts (≈) assume the structure as drawn.
Columns and labels:
Format in all cases: functional
Staphylococcus aureus [1] = test: Antimicrobial activity against methicillin-susceptible Staphylococcus aureus by agar dilution CLSI method
How it was run: (§1)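 CLSI agar dilution MIC against S. aureus clinical isolates. Calcium was added to the medium for daptomycin testing. Vancomycin plates were read after a full 24-h incubation.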

Staphylococcus aureus [2] = test: Antimicrobial activity against panton-valentine leukocidin-negative community-acquired methicillin-resistant Staphylococcus aureus 481 by agar dilution CLSI method; how it was run: as §1
Staphylococcus aureus [3] = test: Antimicrobial activity against panton-valentine leukocidin-positive community-acquired methicillin-resistant Staphylococcus aureus 490 by agar dilution CLSI method
How it was run: (§2)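 Agar dilution MIC per CLSI methodology; calcium supplemented for daptomycin testing; vancomycin plates read after a full 24-h incubation.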

Staphylococcus aureus [4] = test: Antimicrobial activity against community-acquired vancomycin-intermediate Staphylococcus aureus 504 by agar dilution CLSI method; how it was run: as §1
Staphylococcus aureus [5] = test: Antimicrobial activity against vancomycin-resistant Staphylococcus aureus 510 Hershey by agar dilution CLSI method; how it was run: as §2
Staphylococcus aureus [6] = test: Antimicrobial activity against methicillin-resistant Staphylococcus aureus 525 by agar dilution CLSI method; how it was run: as §1
Staphylococcus aureus [7] = test: Antimicrobial activity against panton-valentine leukocidin-negative community-acquired methicillin-resistant Staphylococcus aureus 481 after 14 passages with CG400549 measured after 10 antibiotic-free subculture by multi-step resistance selection technique
How it was run: (§3)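 Mutants from multistep daily serial passage in subinhibitory drug were then subcultured daily 10 times on antibiotic-free medium. MIC was redetermined after these subcultures to assess stability. Clone identity was checked by pulsed-field gel electrophoresis.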

Staphylococcus aureus [8] = test: Antimicrobial activity against panton-valentine leukocidin-negative community-acquired methicillin-resistant Staphylococcus aureus 481 after 14 passages with daptomycin measured after 10 antibiotic-free subculture by multi-step resistance selection technique; how it was run: as §3
Staphylococcus aureus [9] = test: Antimicrobial activity against panton-valentine leukocidin-negative community-acquired methicillin-resistant Staphylococcus aureus 481 after 37 passages with Linezolid measured after 10 antibiotic-free subculture by multi-step resistance selection technique; how it was run: as §3
Staphylococcus aureus [10] = test: Antimicrobial activity against panton-valentine leukocidin-positive community-acquired methicillin-resistant Staphylococcus aureus 490 after 22 passages with Linezolid measured after 10 antibiotic-free subculture by multi-step resistance selection technique
How it was run: (§4)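 Multistep-selected mutants (daily passage at subinhibitory drug levels) then subcultured 10 times daily on antibiotic-free medium; MIC redetermined afterwards and compared with the MIC recorded at the end of selection; clone identity to parent checked by pulsed-field gel electrophoresis.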

Staphylococcus aureus [11] = test: Antimicrobial activity against vancomycin-intermediate Staphylococcus aureus 504 after 14 passages with CG400549 measured after 10 times antibiotic-free subculture by multi-step resistance selection technique; how it was run: as §4
Staphylococcus aureus [12] = test: Antimicrobial activity against vancomycin-intermediate Staphylococcus aureus 504 after 22 passages with Linezolid measured after 10 times antibiotic-free subculture by multi-step resistance selection technique; how it was run: as §4
Staphylococcus aureus [13] = test: Antimicrobial activity against vancomycin-intermediate Staphylococcus aureus 504 after 16 passages with quinupristin-dalfopristin measured after 10 times antibiotic-free subculture by multi-step resistance selection technique; how it was run: as §4
Staphylococcus aureus [14] = test: Antimicrobial activity against vancomycin-resistant Staphylococcus aureus 509 Michigan after 20 passages with daptomycin measured after 10 antibiotic-free subculture by multi-step resistance selection technique; how it was run: as §4
Staphylococcus aureus [15] = test: Antimicrobial activity against vancomycin-resistant Staphylococcus aureus 509 Michigan after 18 passages with quinupristin-dalfopristin measured after 10 antibiotic-free subculture by multi-step resistance selection technique; how it was run: as §4
Staphylococcus aureus [16] = test: Antimicrobial activity against methicillin and vancomycin-resistant Staphylococcus aureus 509 after single-step resistance selection by agar dilution CLSI method
How it was run: (§5)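 Single-step selection on drug-containing agar across 10 strains (2 MSSA, 8 MRSA, including VRSA and VISA). Colonies arising on confluent background growth were retested by CLSI agar dilution MIC. Resistance was defined as an MIC more than 4× the parent MIC.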

Staphylococcus aureus [17] = test: Antimicrobial activity against vancomycin-resistant Staphylococcus aureus 510 Hershey after 14 passages with CG400549 measured after 10 antibiotic-free subculture by multi-step resistance selection technique; how it was run: as §4
Staphylococcus aureus [18] = test: Antimicrobial activity against vancomycin-resistant Staphylococcus aureus 510 Hershey after 18 passages with daptomycin measured after 10 antibiotic-free subculture by multi-step resistance selection technique; how it was run: as §4
Staphylococcus aureus [19] = test: Antimicrobial activity against vancomycin-intermediate Staphylococcus aureus 555 Hershey by agar dilution CLSI method; how it was run: as §2
Staphylococcus aureus [20] = test: Antimicrobial activity against methicillin-susceptible Staphylococcus aureus 540 by agar dilution CLSI method; how it was run: as §1
Staphylococcus aureus [21] = test: Antimicrobial activity against methicillin-resistant Staphylococcus aureus 525 after 14 passages with CG400549 measured after 10 antibiotic-free subculture by multi-step resistance selection technique; how it was run: as §3
Staphylococcus aureus [22] = test: Antimicrobial activity against methicillin-resistant Staphylococcus aureus 525 after 20 passages with daptomycin measured after 10 antibiotic-free subculture by multi-step resistance selection technique; how it was run: as §3
Staphylococcus aureus [23] = test: Antimicrobial activity against methicillin-resistant Staphylococcus aureus 525 after 16 passages with quinupristin-dalfopristin measured after 10 antibiotic-free subculture by multi-step resistance selection technique; how it was run: as §3
Staphylococcus aureus [24] = test: Antimicrobial activity against methicillin-resistant Staphylococcus aureus 547 after 14 passages with CG400549 measured after 10 antibiotic-free subculture by multi-step resistance selection technique; how it was run: as §3
Staphylococcus aureus [25] = test: Antimicrobial activity against methicillin-resistant Staphylococcus aureus 547 after 21 passages with daptomycin measured after 10 antibiotic-free subculture by multi-step resistance selection technique; how it was run: as §3
Staphylococcus aureus [26] = test: Antimicrobial activity against methicillin-resistant Staphylococcus aureus 547 after 48 passages with Linezolid measured after 10 antibiotic-free subculture by multi-step resistance selection technique; how it was run: as §3
Staphylococcus aureus [27] = test: Antimicrobial activity against methicillin-resistant Staphylococcus aureus 547 after 21 passages with quinupristin-dalfopristin measured after 10 antibiotic-free subculture by multi-step resistance selection technique; how it was run: as §3
Staphylococcus aureus [28] = test: Antimicrobial activity against vancomycin-intermediate Staphylococcus aureus 555 Hershey after 14 passages with CG400549 measured after 10 antibiotic-free subculture by multi-step resistance selection technique; how it was run: as §4
Staphylococcus aureus [29] = test: Antimicrobial activity against methicillin-susceptible Staphylococcus aureus 540 after 14 passages with CG400549 measured after 10 antibiotic-free subculture by multi-step resistance selection technique; how it was run: as §3
Staphylococcus aureus [30] = test: Antimicrobial activity against methicillin-susceptible Staphylococcus aureus 540 after 24 passages with daptomycin measured after 10 antibiotic-free subculture by multi-step resistance selection technique; how it was run: as §3
Staphylococcus aureus [31] = test: Antimicrobial activity against methicillin-susceptible Staphylococcus aureus 543 after 14 passages with CG400549 measured after 10 antibiotic-free subculture by multi-step resistance selection technique; how it was run: as §3
Staphylococcus aureus [32] = test: Antimicrobial activity against methicillin-susceptible Staphylococcus aureus 543 after 17 passages with daptomycin measured after 10 antibiotic-free subculture by multi-step resistance selection technique; how it was run: as §3
Staphylococcus aureus [33] = test: Antimicrobial activity against methicillin-resistant vancomycin-intermediate Staphylococcus aureus 555 after single-step resistance selection by agar dilution CLSI method; how it was run: as §5
Staphylococcus aureus [34] = test: Antimicrobial activity against methicillin-resistant vancomycin-intermediate Staphylococcus aureus 504 after single-step resistance selection by agar dilution CLSI method; how it was run: as §5
Staphylococcus aureus [35] = test: Antimicrobial activity against methicillin-resistant Staphylococcus aureus 481 after single-step resistance selection by agar dilution CLSI method; how it was run: as §5
Staphylococcus aureus [36] = test: Antimicrobial activity against methicillin-resistant Staphylococcus aureus 547 after single-step resistance selection by agar dilution CLSI method; how it was run: as §5
Staphylococcus aureus [37] = test: Antimicrobial activity against methicillin-susceptible Staphylococcus aureus 540 after single-step resistance selection by agar dilution CLSI method; how it was run: as §5
Staphylococcus aureus [38] = test: Antimicrobial activity against methicillin-susceptible Staphylococcus aureus 543 after single-step resistance selection by agar dilution CLSI method; how it was run: as §5

Compound	MIC50 (Staphylococcus aureus [1])	MIC90 (Staphylococcus aureus [1])	MIC (Staphylococcus aureus [2])	MIC (Staphylococcus aureus [3])	MIC (Staphylococcus aureus [4])	MIC (Staphylococcus aureus [5])	MIC (Staphylococcus aureus [6])	MIC (Staphylococcus aureus [7])	MIC (Staphylococcus aureus [8])	MIC (Staphylococcus aureus [9])	MIC (Staphylococcus aureus [10])	MIC (Staphylococcus aureus [11])	MIC (Staphylococcus aureus [12])	MIC (Staphylococcus aureus [13])	MIC (Staphylococcus aureus [14])	MIC (Staphylococcus aureus [15])	MIC (Staphylococcus aureus [16])	MIC (Staphylococcus aureus [17])	MIC (Staphylococcus aureus [18])	MIC (Staphylococcus aureus [19])	also measured
Cc1c(N)cccc1Cn1ccc(OCCc2cccs2)cc1=O [CG-400549]	0.25 µg/mL (≈ 0.734 µM)	0.25 µg/mL (≈ 0.734 µM)	0.25 µg/mL (≈ 0.734 µM)	0.25 µg/mL (≈ 0.734 µM)	0.25 µg/mL (≈ 0.734 µM)	0.25 µg/mL (≈ 0.734 µM)	0.25 µg/mL (≈ 0.734 µM)	2 µg/mL (≈ 5.87 µM)	0.25 µg/mL (≈ 0.734 µM)	0.125 µg/mL (≈ 0.367 µM)	0.25 µg/mL (≈ 0.734 µM)	2 µg/mL (≈ 5.87 µM)	0.25 µg/mL (≈ 0.734 µM)	0.5 µg/mL (≈ 1.47 µM)	1 µg/mL (≈ 2.94 µM)	1 µg/mL (≈ 2.94 µM)	0.125 µg/mL (≈ 0.367 µM)	4 µg/mL (≈ 11.7 µM)	0.125 µg/mL (≈ 0.367 µM)	0.25 µg/mL (≈ 0.734 µM)	MIC (Staphylococcus aureus [20]): 0.125 µg/mL (≈ 0.367 µM); MIC (Staphylococcus aureus [21]): 4 µg/mL (≈ 11.7 µM); MIC (Staphylococcus aureus [22]): 0.125 µg/mL (≈ 0.367 µM); MIC (Staphylococcus aureus [23]): 0.125 µg/mL (≈ 0.367 µM); MIC (Staphylococcus aureus [24]): 8 µg/mL (≈ 23.5 µM); MIC (Staphylococcus aureus [25]): 0.125 µg/mL (≈ 0.367 µM); MIC (Staphylococcus aureus [26]): 0.125 µg/mL (≈ 0.367 µM); MIC (Staphylococcus aureus [27]): 0.125 µg/mL (≈ 0.367 µM); MIC (Staphylococcus aureus [28]): 2 µg/mL (≈ 5.87 µM); MIC (Staphylococcus aureus [29]): 4 µg/mL (≈ 11.7 µM); MIC (Staphylococcus aureus [30]): 0.125 µg/mL (≈ 0.367 µM); MIC (Staphylococcus aureus [31]): 8 µg/mL (≈ 23.5 µM); MIC (Staphylococcus aureus [32]): 0.125 µg/mL (≈ 0.367 µM); MIC (Staphylococcus aureus [33]): 0.125 µg/mL (≈ 0.367 µM); MIC (Staphylococcus aureus [34]): 0.125 µg/mL (≈ 0.367 µM); MIC (Staphylococcus aureus [35]): 0.125 µg/mL (≈ 0.367 µM); MIC (Staphylococcus aureus [36]): 0.125 µg/mL (≈ 0.367 µM); MIC (Staphylococcus aureus [37]): 0.125 µg/mL (≈ 0.367 µM); MIC (Staphylococcus aureus [38]): 0.125 µg/mL (≈ 0.367 µM)
CCCCCCCCCC(=O)N[C@@H](Cc1c[nH]c2ccccc12)C(=O)N[C@H](CC(N)=O)C(=O)N[C@@H](CC(=O)O)C(=O)N[C@@H]1C(=O)NCC(=O)N[C@@H](CCCN)C(=O)N[C@@H](CC(=O)O)C(=O)N[C@H](C)C(=O)N[C@@H](CC(=O)O)C(=O)NCC(=O)N[C@H](CO)C(=O)N[C@@H]([C@H](C)CC(=O)O)C(=O)N[C@@H](CC(=O)c2ccccc2N)C(=O)O[C@@H]1C	1 µg/mL (≈ 0.617 µM)	1 µg/mL (≈ 0.617 µM)	1 µg/mL (≈ 0.617 µM)	1 µg/mL (≈ 0.617 µM)	4 µg/mL (≈ 2.47 µM)	1 µg/mL (≈ 0.617 µM)	1 µg/mL (≈ 0.617 µM)	1 µg/mL (≈ 0.617 µM)	8 µg/mL (≈ 4.94 µM)	1 µg/mL (≈ 0.617 µM)	1 µg/mL (≈ 0.617 µM)	1 µg/mL (≈ 0.617 µM)	1 µg/mL (≈ 0.617 µM)	2 µg/mL (≈ 1.23 µM)	4 µg/mL (≈ 2.47 µM)	1 µg/mL (≈ 0.617 µM)	0.5 µg/mL (≈ 0.309 µM)	1 µg/mL (≈ 0.617 µM)	4 µg/mL (≈ 2.47 µM)	16 µg/mL (≈ 9.87 µM)	MIC (Staphylococcus aureus [20]): 1 µg/mL (≈ 0.617 µM); MIC (Staphylococcus aureus [21]): 1 µg/mL (≈ 0.617 µM); MIC (Staphylococcus aureus [22]): 2 µg/mL (≈ 1.23 µM); MIC (Staphylococcus aureus [23]): 1 µg/mL (≈ 0.617 µM); MIC (Staphylococcus aureus [24]): 1 µg/mL (≈ 0.617 µM); MIC (Staphylococcus aureus [25]): 4 µg/mL (≈ 2.47 µM); MIC (Staphylococcus aureus [26]): 2 µg/mL (≈ 1.23 µM); MIC (Staphylococcus aureus [27]): 1 µg/mL (≈ 0.617 µM); MIC (Staphylococcus aureus [28]): 8 µg/mL (≈ 4.94 µM); MIC (Staphylococcus aureus [29]): 1 µg/mL (≈ 0.617 µM); MIC (Staphylococcus aureus [30]): 2 µg/mL (≈ 1.23 µM); MIC (Staphylococcus aureus [31]): 1 µg/mL (≈ 0.617 µM); MIC (Staphylococcus aureus [32]): 4 µg/mL (≈ 2.47 µM); MIC (Staphylococcus aureus [33]): 0.5 µg/mL (≈ 0.309 µM); MIC (Staphylococcus aureus [34]): 0.5 µg/mL (≈ 0.309 µM); MIC (Staphylococcus aureus [35]): 0.5 µg/mL (≈ 0.309 µM); MIC (Staphylococcus aureus [36]): 0.5 µg/mL (≈ 0.309 µM); MIC (Staphylococcus aureus [37]): 0.5 µg/mL (≈ 0.309 µM); MIC (Staphylococcus aureus [38]): 0.5 µg/mL (≈ 0.309 µM)
